Series [1] deals with T1, Mitogen-activated protein kinase 9 (Homo sapiens, UniProt P45984). As to the kind of experiment: Ratio of IC50 for human JNK2 in presence of human serum to IC50 for human JNK2 in absence of human serum.
Target sequence in this assay (P45984 whole entry, looked up): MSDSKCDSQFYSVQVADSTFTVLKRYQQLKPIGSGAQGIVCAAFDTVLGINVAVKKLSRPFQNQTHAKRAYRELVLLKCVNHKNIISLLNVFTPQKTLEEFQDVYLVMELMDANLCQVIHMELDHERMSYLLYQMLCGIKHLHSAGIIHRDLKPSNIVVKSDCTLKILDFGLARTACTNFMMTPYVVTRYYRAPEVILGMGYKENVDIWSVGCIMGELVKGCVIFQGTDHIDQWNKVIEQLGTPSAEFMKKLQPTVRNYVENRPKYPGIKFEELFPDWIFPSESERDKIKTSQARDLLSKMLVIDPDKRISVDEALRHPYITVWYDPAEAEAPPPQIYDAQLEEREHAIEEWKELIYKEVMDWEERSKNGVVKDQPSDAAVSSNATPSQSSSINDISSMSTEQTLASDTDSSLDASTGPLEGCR
Series [2] deals with c-Jun N-terminal kinase, JNK (Homo sapiens, UniProt P45983+P53779+P45984). Nature of the series: Inhibition of JNK in human SW1353 cells assessed as inhibition of TNFalpha-induced c-Jun phosphorylation incubated for 30 mins prior to TNFalpha induction measured after 20 mins. The format is cell-based. In short, it runs like this: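 SW1353 cells were stimulated with TNFa, and the read-out was inhibition of phosphorylation of the downstream substrate c-Jun. Values are the mean of at least three experiments.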

For series [3], the target named is Mitogen-activated protein kinase 8 (Homo sapiens, UniProt P45983).
In series [4] the target is T1, Mitogen-activated protein kinase 9.
Target sequence in this assay (P45984 whole entry): as the sequence (P45984 whole entry, looked up) above
Series [5] in a line: Clearance in human liver microsomes. The format is ADME, Microsome. Conditions: read-out: CLH. Summed up:
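Intrinsic clearance was measured in vitro in human liver microsomes and expressed per mg microsomal protein.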

The target in the next series is Cytochrome P450 2C9 (Homo sapiens, UniProt P11712). Nature of the series: Inhibition of CYP2C9 (unknown origin). The format is ADME.
In another series the test system is HCT-116. Nature of the series: Cytotoxicity against human HCT116 cells assessed as cell viability by WST-1 reduction assay. The format is cell-based. Summed up:
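Cytotoxicity was measured in an HCT-116 cell proliferation assay as reduction of WST-1 reagent. Values are the mean of at least three experiments.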
(In general: Tetrazolium assays rely on reduction of a dye to a coloured formazan, in cell work by metabolically active cells.)

In series [6] the target is Cyclin-dependent kinase 2/cyclin E1 (Homo sapiens, UniProt P24941). As to the kind of experiment: Inhibition of human recombinant CDK2/GST-tagged cyclin E expressed in baculovirus infected insect cells assessed as inhibition of 6XHis-tagged retinoblastoma protein (386 to 928) phosphorylation after 30 mins by scintillation counting analysis in presence of [gamma-33P]-ATP. Summed up:
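CDK2 activity was measured as phosphorylation of a 6-histidine-tagged truncated retinoblastoma protein (amino acids 386–928) using [γ-33P]ATP.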

The species entered for the next series is Homo sapiens. As to the kind of experiment: Selectivity ratio of IC50 for human JNK2 to IC50 for human JNK1. In short, it runs like this:
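JNK1 and JNK2 activities were each measured as phosphorylation of GST-ATF2 (19–96) with [γ-33P]ATP, and IC50s were determined for each enzyme. The ratio is JNK2 IC50 over JNK1 IC50. IC50s are the mean of at least three experiments.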

In series [7] the target is Cyclin-dependent kinase 4/cyclin D1 (Homo sapiens, UniProt P11802). As to the kind of experiment: Inhibition of human recombinant human GST-tagged CDK4/cyclin D1 expressed in baculovirus infected insect cells assessed as inhibition of 6XHis-tagged retinoblastoma protein (386 to 928) phosphorylation after 30 mins by scintillation counting analysis in presence of [gamma-33P]-ATP.

For series [8], the target named is Mitogen-activated protein kinase 10 (Homo sapiens, UniProt P53779). As to the kind of experiment: Inhibition of human JNK3 assessed as inhibition of GST-tagged ATF2 (19 to 96) phosphorylation incubated for 10 mins prior to substrate addition measured after 30 mins by scintillation counting analysis in presence of [gamma-33P]-ATP.
Series [9] has as its target Cyclin-dependent kinase 1/cyclin B1 (Homo sapiens, UniProt P06493). As to the kind of experiment: Inhibition of human recombinant human CDK1/GST-tagged cyclin B expressed in baculovirus infected insect cells assessed as inhibition of 6XHis-tagged retinoblastoma protein (386 to 928) phosphorylation after 30 mins by scintillation counting analysis in presence of [gamma-33P]-ATP.

For the next series, the target named is MAP kinase p38 (Homo sapiens, UniProt O15264+Q15759+Q16539+P53778). Nature of the series: Inhibition of p38 (unknown origin). The format is protein assay.

Molecules are shown by their SMILES. pIC50: −log10 of the molar value. Where only a bound is given, the exact number is not on record here.

Sequence of Mitogen-activated protein kinase 8 (P45983 whole entry): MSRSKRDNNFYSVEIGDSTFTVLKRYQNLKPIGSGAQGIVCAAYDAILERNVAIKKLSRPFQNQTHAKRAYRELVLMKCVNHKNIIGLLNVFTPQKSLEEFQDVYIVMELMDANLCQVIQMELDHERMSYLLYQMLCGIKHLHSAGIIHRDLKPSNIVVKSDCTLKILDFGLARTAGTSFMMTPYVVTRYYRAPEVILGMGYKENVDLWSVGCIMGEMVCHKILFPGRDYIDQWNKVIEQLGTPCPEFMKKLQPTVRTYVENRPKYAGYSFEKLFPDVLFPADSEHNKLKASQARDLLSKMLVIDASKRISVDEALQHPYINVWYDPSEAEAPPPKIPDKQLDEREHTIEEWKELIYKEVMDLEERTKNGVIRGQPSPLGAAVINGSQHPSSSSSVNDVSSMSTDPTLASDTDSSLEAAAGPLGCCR
Sequence of Cytochrome P450 2C9 (P11712 whole entry): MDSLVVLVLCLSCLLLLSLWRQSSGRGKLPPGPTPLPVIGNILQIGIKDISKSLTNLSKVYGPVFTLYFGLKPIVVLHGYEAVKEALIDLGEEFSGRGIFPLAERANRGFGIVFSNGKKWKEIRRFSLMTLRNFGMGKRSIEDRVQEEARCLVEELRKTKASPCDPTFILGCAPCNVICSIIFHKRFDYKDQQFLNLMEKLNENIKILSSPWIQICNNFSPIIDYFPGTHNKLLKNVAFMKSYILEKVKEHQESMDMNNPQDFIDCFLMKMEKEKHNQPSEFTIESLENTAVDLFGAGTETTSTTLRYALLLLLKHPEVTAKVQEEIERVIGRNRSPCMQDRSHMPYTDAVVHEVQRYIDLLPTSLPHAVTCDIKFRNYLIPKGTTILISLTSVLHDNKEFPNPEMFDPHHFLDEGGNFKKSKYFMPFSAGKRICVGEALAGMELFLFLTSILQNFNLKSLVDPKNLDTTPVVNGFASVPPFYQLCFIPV
Sequence of Cyclin-dependent kinase 4/cyclin D1 (P11802 whole entry): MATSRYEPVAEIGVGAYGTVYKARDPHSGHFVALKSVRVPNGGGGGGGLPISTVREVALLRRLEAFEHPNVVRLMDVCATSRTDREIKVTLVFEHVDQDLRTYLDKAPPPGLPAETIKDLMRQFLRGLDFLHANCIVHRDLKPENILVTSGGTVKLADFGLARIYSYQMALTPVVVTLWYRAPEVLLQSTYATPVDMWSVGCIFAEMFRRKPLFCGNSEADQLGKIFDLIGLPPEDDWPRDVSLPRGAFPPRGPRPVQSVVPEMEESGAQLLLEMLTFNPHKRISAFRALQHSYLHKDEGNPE
Sequence of Cyclin-dependent kinase 4/cyclin D1 (P24385 whole entry, further chain): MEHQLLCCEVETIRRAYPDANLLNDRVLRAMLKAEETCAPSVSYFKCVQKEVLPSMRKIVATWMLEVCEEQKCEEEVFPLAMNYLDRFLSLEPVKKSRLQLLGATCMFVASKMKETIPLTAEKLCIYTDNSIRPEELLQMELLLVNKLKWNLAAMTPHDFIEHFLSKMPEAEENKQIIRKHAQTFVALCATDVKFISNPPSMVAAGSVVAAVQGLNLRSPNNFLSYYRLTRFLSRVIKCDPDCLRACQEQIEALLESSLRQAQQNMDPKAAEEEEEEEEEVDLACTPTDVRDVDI
Sequence of Cyclin-dependent kinase 1/cyclin B1 (P06493 whole entry): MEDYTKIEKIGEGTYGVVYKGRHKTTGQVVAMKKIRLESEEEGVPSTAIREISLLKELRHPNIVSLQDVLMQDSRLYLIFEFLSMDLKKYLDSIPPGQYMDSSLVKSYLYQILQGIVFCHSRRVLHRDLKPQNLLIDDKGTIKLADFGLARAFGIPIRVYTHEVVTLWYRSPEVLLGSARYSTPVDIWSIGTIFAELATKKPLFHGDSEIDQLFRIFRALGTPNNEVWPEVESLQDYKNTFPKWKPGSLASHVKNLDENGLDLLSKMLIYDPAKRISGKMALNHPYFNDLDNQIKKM
Sequence of Cyclin-dependent kinase 1/cyclin B1 (P14635 whole entry, further chain): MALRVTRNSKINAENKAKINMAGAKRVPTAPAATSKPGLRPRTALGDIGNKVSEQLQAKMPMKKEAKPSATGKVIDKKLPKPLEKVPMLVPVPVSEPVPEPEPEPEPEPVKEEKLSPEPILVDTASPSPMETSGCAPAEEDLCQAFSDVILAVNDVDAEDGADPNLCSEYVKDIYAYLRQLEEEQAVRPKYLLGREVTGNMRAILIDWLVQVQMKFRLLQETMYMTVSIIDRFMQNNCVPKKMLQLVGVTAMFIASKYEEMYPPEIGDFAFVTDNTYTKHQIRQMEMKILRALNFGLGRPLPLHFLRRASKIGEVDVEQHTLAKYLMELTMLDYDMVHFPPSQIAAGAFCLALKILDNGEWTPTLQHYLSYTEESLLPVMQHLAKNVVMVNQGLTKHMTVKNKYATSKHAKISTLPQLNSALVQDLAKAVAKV
Sequence of Mitogen-activated protein kinase 10 (P53779 whole entry): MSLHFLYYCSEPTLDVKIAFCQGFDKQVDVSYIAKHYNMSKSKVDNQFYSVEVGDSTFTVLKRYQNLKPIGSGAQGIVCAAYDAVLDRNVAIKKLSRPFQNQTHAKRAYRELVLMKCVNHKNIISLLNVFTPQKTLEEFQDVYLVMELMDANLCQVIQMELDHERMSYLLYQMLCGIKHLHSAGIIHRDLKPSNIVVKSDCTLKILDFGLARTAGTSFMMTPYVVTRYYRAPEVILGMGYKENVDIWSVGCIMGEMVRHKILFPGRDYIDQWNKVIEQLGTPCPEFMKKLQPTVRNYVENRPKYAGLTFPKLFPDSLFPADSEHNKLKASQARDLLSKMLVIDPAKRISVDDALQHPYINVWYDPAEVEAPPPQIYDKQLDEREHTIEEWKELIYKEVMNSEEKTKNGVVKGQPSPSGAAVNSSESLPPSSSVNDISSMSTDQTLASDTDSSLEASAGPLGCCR

Regarding `COc1cccc2c1cnn2-c1ccnc(N[C@H]2CC[C@H](O)CC2)n1`, the Ratio IC50 in series [1] stood at 37. The IC50 in series [2] worked out at 3100 nM.
For `CC(C)(O)[C@H]1CC[C@H](Nc2nccc(-n3ccc4c(OCCCS(C)(=O)=O)cccc43)n2)CC1`, in series [1], the Ratio IC50 worked out at 6.3. For the same compound, in series [2], the IC50 stood at 350 nM. In addition, the pIC50 is 8.40 in series [3] and 7.57 in series [4].
In the case of `CS(=O)(=O)NCCCOc1cccc2c1cnn2-c1ccnc(N[C@H]2CC[C@H](O)CC2)n1`, in [1], the Ratio IC50 is 17. The IC50 in series [2] was 1100 nM. Besides, the pIC50 in [3] is 7.25; in [4], 6.61.
For `OCC(O)COc1cccc2c1cnn2-c1ccnc(N[C@H]2CC[C@H](O)CC2)n1` (stereo partly specified) the same measures were 5.7, 2000 nM, 7.47 and 6.71.
As to `CS(=O)(=O)CCCOc1cccc2c1ccn2-c1ccnc(N[C@H]2CC[C@H](C(=O)N3CCC(F)(F)CC3)CC2)n1`, in series [5], the microsomal CLint came to 283 µL/min/mg. In [1], the Ratio IC50 stood at 4.2. Also, the IC50 in [2] amounted to 1400 nM. For the same compound, the pIC50 was 7.80 in series [3] and 7.29 in [4].
Turning to `CC(C)(O)[C@H]1CC[C@H](Nc2nccc(-n3ncc4c(OCCCS(C)(=O)=O)cccc43)n2)CC1`, the Ratio IC50 in series [1] was found to be 18. Besides, the IC50 in [2] was found to be 240 nM. Moreover, the results for the negative-log IC50 (pIC50) in series [3] and in series [4] were 8.40 and 7.68, respectively.
Take `CC(=O)N[C@H]1CC[C@H](Nc2nccc(-n3nnc4ccccc43)n2)CC1`: the pIC50 against Cytochrome P450 2C9 was 7.41; in the series with HCT-116, 4.80; in series [6] it was 6.24; in series [3], 7.41; in [4] it was 6.64. In addition, the IC50 in [2] came to 1500 nM. Also, in the series filed under Homo sapiens, the Ratio IC50 was found to be 4.
Take `CS(=O)(=O)CCCOc1cccc2c1ccn2-c1ccnc(N[C@H]2CC[C@H](C(=O)N3CC[C@@H](F)C3)CC2)n1`: the microsomal CLint in series [5] was determined as 175 µL/min/mg. Besides, the Ratio IC50 in series [1] came to 2.5. Further, in series [2], the IC50 is 590 nM. Also, the negative-log IC50 (pIC50) in series [3] is 7.85; in [4], 7.19.
On to `CS(=O)(=O)CCOc1cccc2c1cnn2-c1ccnc(N[C@H]2CC[C@H](O)CC2)n1`, for which, in series [1], the Ratio IC50 worked out at 4. Also, in series [2], the half-maximal inhibitory concentration (IC50) is 980 nM. In addition, the pIC50 in series [3] is 7.48; in series [4], 6.82.
For `COC1CCN(C(=O)[C@H]2CC[C@H](Nc3nccc(-n4ccc5c(OCCCS(C)(=O)=O)cccc54)n3)CC2)CC1`, in [5], the microsomal CLint was 141 µL/min/mg. The Ratio IC50 in series [1] turned out to be 2.9. In addition, in series [2], the IC50 worked out at 1400 nM. Also, the negative logarithm of the IC50 (pIC50) is 8.33 in series [3] and 7.55 in [4].
For `O=C([C@H]1CC[C@H](Nc2nccc(-n3nnc4ccccc43)n2)CC1)N1CCCC1`, the negative-log IC50 (pIC50) in the series with HCT-116 is under 4.52; in series [6], under 5.21; in series [3] it was 6.92; in series [4], 6.40. Besides, in [2], the IC50 worked out at 3300 nM. The Ratio IC50 in the series filed under Homo sapiens worked out at 4.
Consider `O[C@H]1CC[C@H](Nc2nccc(-c3nnc4ccccn34)n2)CC1`, for which, in [2], the IC50 was 12000 nM. Besides, the pIC50 is 6.24 in series [3] and 5.92 in [4].
Regarding `CCCOc1cccc2c1cnn2-c1ccnc(N[C@H]2CC[C@H](O)CC2)n1`, the Ratio IC50 in [1] is 147. For the same compound, the IC50 in [2] was over 30000 nM. The negative logarithm of the IC50 (pIC50) in [3] is 7.92; in series [4], 7.10.
For the compound `CS(=O)(=O)N[C@H]1CC[C@H](Nc2nccc(-n3nnc4ccccc43)n2)CC1`, the pIC50 in series [7] was 6.04; in series [8] it was 6.94; in [9], 5.82; with HCT-116, 5.64; in series [6] it was 6.52; in series [3], 7.62. This compound also showed a pIC50 in series [4] of 7.01. The concentration for half-maximal inhibition (IC50) was 1300 nM in series [2] and over 10000 nM against MAP kinase p38. In the series listed under Homo sapiens, the Ratio IC50 came to 4.
`O[C@H]1CC[C@H](Nc2nccc(N3CCc4ccccc43)n2)CC1`: the pIC50 is 6.11 in series [3] and 5.54 in series [4].
As for `CCN(CC)C(=O)[C@H]1CC[C@H](Nc2nccc(-n3ccc4c(OCCCS(C)(=O)=O)cccc43)n2)CC1`, the microsomal CLint in series [5] is 609 µL/min/mg. Also, the Ratio IC50 in series [1] is 4.6. Besides, the half-inhibitory concentration (IC50) in series [2] was found to be 580 nM. The pIC50 in series [3] is 7.85; in series [4], 7.24.
As to `CS(=O)(=O)CCCOc1cccc2c1ccn2-c1ccnc(N[C@H]2CC[C@H](C(=O)N3CC[C@@H](O)C3)CC2)n1`, in [5], the microsomal CLint stood at 19 µL/min/mg. Besides, in [1], the Ratio IC50 worked out at 2.6. Moreover, in [2], the IC50 came to 1100 nM. In addition, the pIC50 is 8.01 in series [3] and 7.33 in series [4].
As to `O[C@H]1CC[C@H](Nc2nccc(-c3c[nH]c4ccccc34)n2)CC1`, the IC50 in [2] worked out at 8200 nM. Besides, the pIC50 in series [3] is 6.85; in series [4] it was 6.14.
With `OCCCOc1cccc2c1cnn2-c1ccnc(N[C@H]2CC[C@H](O)CC2)n1`, the Ratio IC50 in series [1] is 28. Besides, in series [2], the IC50 was found to be 960 nM. For the same compound, the pIC50 in series [3] was 7.62; in series [4], 6.86.
For `CN(C)S(=O)(=O)N[C@H]1CC[C@H](Nc2nccc(-n3nnc4ccccc43)n2)CC1`, the pIC50 with HCT-116 was 4.66; in [6] it was 5.77; in series [3] it was 7.72; in series [4] it was 7.12. For the same compound, in [2], the IC50 worked out at 4900 nM. Further, the Ratio IC50 in the series filed under Homo sapiens came out at 4.
`c1ccc2c(c1)nnn2-c1ccnc(NC2CCCCC2)n1`: the pIC50 in series [6] was 5.57; in series [3], 7.00; in series [4], 6.41. In addition, the Ratio IC50 in the series filed under Homo sapiens was 4.

What is called IC50 is the point on the concentration scale where inhibition reaches its midpoint. The pIC50 is −log10 of the IC50, conventionally taken in molar units.

The values are drawn from ChEMBL document CHEMBL2424622, “Development of amino-pyrimidine inhibitors of c-Jun N-terminal kinase (JNK): kinase profiling guided optimization of a 1,2,3-benzotriazole lead” (Bioorg Med Chem Lett, 2013).
